Data: ChEMBL document CHEMBL2434863, “Synthesis and in vitro/in vivo antibacterial activity of oxazolidinones having thiocarbamate at C-5 on the A-ring and an amide- or urea-substituted [1,2,5]triazepane or [1,2,5]oxadiazepane as the C-ring” (Eur J Med Chem, 2013)

What was measured:
[1] = system: Staphylococcus aureus; assay: Antibacterial activity against Staphylococcus aureus SR20549 clinical isolate assessed as growth inhibition by broth microdilution method; assay type: functional
[2] = system: Moraxella catarrhalis; assay: Antibacterial activity against Moraxella catarrhalis SR26840 clinical isolate assessed as growth inhibition by broth microdilution method; assay type: functional
[3] = target: T1, Cytochrome P450 1A2 (Homo sapiens, UniProt P05177); assay: Inhibition of CYP1A2 in human liver microsomes assessed as ethoxyresorufin O-deethylation after 20 mins by fluorescence plate reader analysis; assay type: ADME, Microsome
T1 sequence (P05177 whole entry): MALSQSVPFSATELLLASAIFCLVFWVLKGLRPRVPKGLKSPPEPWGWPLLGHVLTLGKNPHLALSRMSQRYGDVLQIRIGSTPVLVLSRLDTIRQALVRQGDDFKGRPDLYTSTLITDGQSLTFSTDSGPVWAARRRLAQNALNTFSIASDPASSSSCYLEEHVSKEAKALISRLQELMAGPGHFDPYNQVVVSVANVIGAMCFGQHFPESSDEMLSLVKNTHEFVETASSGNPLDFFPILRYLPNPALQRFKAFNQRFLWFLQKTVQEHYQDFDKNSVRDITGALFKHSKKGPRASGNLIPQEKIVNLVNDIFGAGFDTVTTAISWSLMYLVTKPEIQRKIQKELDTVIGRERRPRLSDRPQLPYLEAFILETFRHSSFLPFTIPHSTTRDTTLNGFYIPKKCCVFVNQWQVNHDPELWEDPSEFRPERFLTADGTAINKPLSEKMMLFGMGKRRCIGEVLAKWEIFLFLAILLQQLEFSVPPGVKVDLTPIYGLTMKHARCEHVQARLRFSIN

[4] = target: Cytochrome P450 2C9 (Homo sapiens, UniProt P11712); assay: Inhibition of CYP2C9 in human liver microsomes assessed as tolbutamide hydroxylation after 20 mins by LC/MS/MS analysis; assay type: ADME, Microsome
[5] = system: Staphylococcus aureus; assay: Antibacterial activity against methicillin-resistant Staphylococcus aureus SR3637 assessed as growth inhibition by broth microdilution method; assay type: functional
[6] = system: Enterococcus faecalis; assay: Antibacterial activity against Enterococcus faecalis SR1004 clinical isolate assessed as growth inhibition by broth microdilution method; assay type: functional
[7] = system: Haemophilus influenzae; assay: Antibacterial activity against Haemophilus influenzae SR27914 clinical isolate assessed as growth inhibition by broth microdilution method; assay type: functional
[8] = system: Staphylococcus aureus; assay: Potency index, ratio of linezolid ED50 to compound ED50 for methicillin-resistant Staphylococcus aureus SR3637 infected in iv dosed JCL/ICR mouse systemic infection model; assay type: functional
[9] = system: Enterococcus faecium; assay: Antibacterial activity against Enterococcus faecium SR7940 clinical isolate assessed as growth inhibition by broth microdilution method; assay type: functional
[10] = target: T2, MAO-A (Rattus norvegicus, UniProt P21396); assay: Inhibition of MAO-A in rat forebrain using [14C]5-HT as substrate at 30 uM incubated for 20 mins prior to substrate addition measured after 5 mins by liquid scintillation counting analysis; assay type: tissue-based; conditions: probe [14C]5-HT
T2 sequence (P21396 whole entry): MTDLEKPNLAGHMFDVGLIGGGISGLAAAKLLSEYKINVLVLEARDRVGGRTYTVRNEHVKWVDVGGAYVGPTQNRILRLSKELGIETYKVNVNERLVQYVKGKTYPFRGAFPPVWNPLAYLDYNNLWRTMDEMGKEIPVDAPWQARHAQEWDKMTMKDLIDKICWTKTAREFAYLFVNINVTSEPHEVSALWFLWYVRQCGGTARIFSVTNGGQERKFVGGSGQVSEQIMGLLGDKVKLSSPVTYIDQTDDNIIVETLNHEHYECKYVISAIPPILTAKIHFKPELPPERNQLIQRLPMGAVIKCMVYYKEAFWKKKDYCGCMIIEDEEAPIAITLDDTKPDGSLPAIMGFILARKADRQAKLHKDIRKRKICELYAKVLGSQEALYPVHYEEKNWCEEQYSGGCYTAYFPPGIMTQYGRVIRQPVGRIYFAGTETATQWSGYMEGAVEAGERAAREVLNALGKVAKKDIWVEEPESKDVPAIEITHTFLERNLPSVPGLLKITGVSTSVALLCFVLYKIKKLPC

[11] = target: T3, MAO-B (Rattus norvegicus, UniProt P19643); assay: Inhibition of MAO-B in rat forebrain using [14C]PEA as substrate at 30 uM incubated for 20 mins prior to substrate addition measured after 10 mins by liquid scintillation counting analysis; assay type: tissue-based; conditions: probe [14C]PEA
T3 sequence (P19643 whole entry): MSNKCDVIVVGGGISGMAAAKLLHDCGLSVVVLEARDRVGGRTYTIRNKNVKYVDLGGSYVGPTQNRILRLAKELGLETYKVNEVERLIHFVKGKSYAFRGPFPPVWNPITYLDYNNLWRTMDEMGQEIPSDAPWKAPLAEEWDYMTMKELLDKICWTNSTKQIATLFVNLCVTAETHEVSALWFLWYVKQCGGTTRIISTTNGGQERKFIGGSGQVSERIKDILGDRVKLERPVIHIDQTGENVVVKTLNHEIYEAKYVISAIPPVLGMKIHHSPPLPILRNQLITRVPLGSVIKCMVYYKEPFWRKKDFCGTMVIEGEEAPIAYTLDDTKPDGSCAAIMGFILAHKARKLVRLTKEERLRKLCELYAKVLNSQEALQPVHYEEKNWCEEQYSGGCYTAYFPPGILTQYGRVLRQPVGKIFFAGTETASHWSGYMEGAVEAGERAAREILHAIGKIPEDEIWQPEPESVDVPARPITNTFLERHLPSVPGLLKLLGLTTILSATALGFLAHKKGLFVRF

[12] = system: Staphylococcus aureus; assay: Antibacterial activity against linezolid-resistant Staphylococcus aureus NRS271 assessed as growth inhibition by broth microdilution method; assay type: functional
[13] = system: Staphylococcus aureus; assay: Antibacterial activity against methicillin-resistant Staphylococcus aureus SR3637 infected in JCL/ICR mouse systemic infection model assessed as mortality administered as iv measured over 7 days; assay type: functional; conditions: 168 h
How it was run: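 Lethal systemic infection model in mice; test agents were given intravenously.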

[14] = system: Streptococcus pneumoniae; assay: Antibacterial activity against Streptococcus pneumoniae SR26207 clinical isolate assessed as growth inhibition by broth microdilution method; assay type: functional
[15] = target: Cytochrome P450 2D6 (Homo sapiens, UniProt P10635); assay: Inhibition of CYP2D6 in human liver microsomes assessed as dextromethorphan O-demethylation after 20 mins by LC/MS/MS analysis; assay type: ADME, Microsome
[16] = target: Cytochrome P450 3A4 (Homo sapiens, UniProt P08684); assay: Inhibition of CYP3A4 in human liver microsomes assessed as terfenadine hydroxylation after 20 mins by LC/MS/MS analysis; assay type: ADME, Microsome
[17] = system: Staphylococcus aureus; assay: Antibacterial activity against Staphylococcus aureus Smith assessed as growth inhibition by broth microdilution method; assay type: functional

Sequence of Cytochrome P450 2C9 (P11712 whole entry): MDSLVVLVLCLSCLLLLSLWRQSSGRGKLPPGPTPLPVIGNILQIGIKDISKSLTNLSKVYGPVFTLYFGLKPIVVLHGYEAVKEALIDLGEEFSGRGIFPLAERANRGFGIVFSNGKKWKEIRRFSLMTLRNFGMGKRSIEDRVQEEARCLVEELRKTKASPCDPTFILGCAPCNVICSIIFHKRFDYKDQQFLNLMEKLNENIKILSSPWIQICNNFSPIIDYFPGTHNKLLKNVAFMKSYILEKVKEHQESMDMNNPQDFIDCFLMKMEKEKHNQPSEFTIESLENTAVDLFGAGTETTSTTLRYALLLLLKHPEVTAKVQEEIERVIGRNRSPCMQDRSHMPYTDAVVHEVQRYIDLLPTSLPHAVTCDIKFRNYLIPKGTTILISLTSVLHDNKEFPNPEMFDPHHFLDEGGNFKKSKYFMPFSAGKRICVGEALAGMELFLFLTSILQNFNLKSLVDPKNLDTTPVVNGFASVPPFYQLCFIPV
Sequence of Cytochrome P450 2D6 (P10635 whole entry): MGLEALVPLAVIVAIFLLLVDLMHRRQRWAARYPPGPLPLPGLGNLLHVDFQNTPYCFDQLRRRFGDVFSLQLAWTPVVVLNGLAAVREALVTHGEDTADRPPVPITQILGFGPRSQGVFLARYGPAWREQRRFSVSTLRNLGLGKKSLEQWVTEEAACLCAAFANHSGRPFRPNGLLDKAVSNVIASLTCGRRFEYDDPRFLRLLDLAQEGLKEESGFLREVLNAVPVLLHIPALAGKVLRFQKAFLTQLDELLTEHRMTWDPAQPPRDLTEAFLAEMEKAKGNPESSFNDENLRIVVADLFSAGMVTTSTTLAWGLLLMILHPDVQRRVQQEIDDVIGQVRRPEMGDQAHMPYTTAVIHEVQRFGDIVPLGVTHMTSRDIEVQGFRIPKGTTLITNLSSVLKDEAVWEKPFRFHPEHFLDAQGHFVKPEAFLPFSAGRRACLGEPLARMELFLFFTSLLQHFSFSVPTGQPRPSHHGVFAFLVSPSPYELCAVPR
Sequence of Cytochrome P450 3A4 (P08684 whole entry): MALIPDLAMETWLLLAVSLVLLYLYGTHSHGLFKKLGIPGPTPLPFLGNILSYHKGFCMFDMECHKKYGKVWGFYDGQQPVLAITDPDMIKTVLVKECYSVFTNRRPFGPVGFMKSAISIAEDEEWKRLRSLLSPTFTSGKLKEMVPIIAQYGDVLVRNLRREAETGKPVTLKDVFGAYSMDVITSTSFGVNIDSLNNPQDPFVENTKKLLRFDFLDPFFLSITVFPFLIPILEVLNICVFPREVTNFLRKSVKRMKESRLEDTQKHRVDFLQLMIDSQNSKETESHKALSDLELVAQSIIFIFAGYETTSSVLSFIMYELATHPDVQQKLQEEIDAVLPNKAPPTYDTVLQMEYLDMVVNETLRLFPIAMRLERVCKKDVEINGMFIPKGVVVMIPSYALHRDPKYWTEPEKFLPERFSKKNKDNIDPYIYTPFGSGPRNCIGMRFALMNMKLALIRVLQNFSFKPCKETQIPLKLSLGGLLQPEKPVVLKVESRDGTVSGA

SMILES: COC(=S)NC[C@H]1CN(c2ccc(N3CCNN(C(=O)C(F)F)CC3)c(F)c2)C(=O)O1
- MIC [1]: 0.125 µg/mL
- MIC [2]: 2 µg/mL
- IC50 [3]: > 20 µM
- IC50 [4]: > 20 µM
- MIC [5]: 0.25 µg/mL
- MIC [6]: 0.25 µg/mL
- MIC [7]: 4 µg/mL
- Ratio ED50 [8]: 3
- MIC [9]: 0.25 µg/mL
- inhibition at 5 min, 30 µM [10]: 9.2%
- inhibition at 10 min, 30 µM [11]: 0.1%
- MIC [12]: 4 µg/mL
- ED50 [13]: 0.77 mg/kg
- MIC [14]: 0.063 µg/mL
- IC50 [15]: > 20 µM
- IC50 [16]: > 20 µM
- MIC [17]: 0.5 µg/mL
